Assay results pooled from the literature.
CECR2: Chromatin remodeling regulator CECR2 (CECR2, Homo sapiens, UniProt Q9BXF3)
CHEK2 I157T: Serine/threonine-protein kinase Chk2 (CHEK2, Homo sapiens, UniProt O96017, I157T)
CASK: Peripheral plasma membrane protein CASK (CASK, Homo sapiens, UniProt O14936)
SLC6A2: Sodium-dependent noradrenaline transporter (SLC6A2, Homo sapiens, UniProt P23975)

Oc1ccc(-c2nc(-c3ccncc3)c(-c3ccc(F)cc3)[nH]2)cc1  ΔTm (CECR2; thermal stability, DSF; 10 µM): 1.3 °C
CNC(=O)c1cc(Oc2ccc(NC(=O)Nc3ccc(Cl)c(C(F)(F)F)c3)cc2)ccn1  inhibition (CHEK2 I157T; enzyme activity, inhibitor; 10 µM): -1%
CC(=O)N[C@H]1CSSC[C@@H](C(=O)N[C@H](Cc2c[nH]c3ccccc23)C(N)=O)NC(=O)[C@H](Cc2ccccc2)NC(=O)[C@H](CCCNC(=N)N)NC1=O  Emax (Melanocortin receptor 4 (MC4R, Homo sapiens, UniProt P32245); cAMP, agonist; HEK293; 3 min): 0%
Cc1cnc(Nc2ccc(OCCN3CCCC3)cc2)nc1Nc1cccc(S(=O)(=O)NC(C)(C)C)c1  ΔTm (CECR2; thermal stability, DSF; 10 µM): 0.12 °C
CC(C)(C)c1nc(-c2cccc(NS(=O)(=O)c3c(F)cccc3F)c2F)c(-c2ccnc(N)n2)s1  remaining activity (Mitotic checkpoint serine/threonine-protein kinase BUB1 beta (BUB1B, Homo sapiens, UniProt O60566); enzyme activity, inhibitor, radiometric; 1 µM): 101%
CCN1CCN(Cc2ccc(NC(=O)c3ccc(C)c(Oc4ccnc5[nH]ccc45)c3)cc2C(F)(F)F)CC1  inhibition (Serine/threonine-protein kinase 10 (STK10, Homo sapiens, UniProt O94804); target engagement in cells, inhibitor, chemoproteomics; A-375; 5 µM): -138%
Nc1ncnc2occ(-c3ccc(NC(=O)Nc4cc(C(F)(F)F)ccc4F)cc3)c12  remaining signal (CASK; cell-free assay; 20 µM): 56%
Clc1ccc(C(c2ccccc2)c2nnnn2CCCN2CCC(CCc3ccccc3)CC2)cc1 (stereo not shown)  inhibition (SLC6A2; transporter uptake, inhibitor; HEK293; 1 µM): 50.1%
CCCOc1ccc(OC)c(F)c1C(=O)c1ccc(C(=O)N[C@@H]2CNC[C@H]2NC(=O)c2ccc3[nH]ncc3c2)cc1  remaining activity (cAMP-dependent protein kinase catalytic subunit PRKX (PRKX, Homo sapiens, UniProt P51817); enzyme activity, inhibitor; 0.75 µM): 4%
Fc1ccc(C(c2ccc(F)cc2)c2nnnn2CCCN2CCC(Cc3ccccc3)CC2)cc1  inhibition (SLC6A2; transporter uptake, inhibitor; HEK293; 1 µM): 39.7%
Cc1cc(NC(=O)c2cccc3cc(-c4cccc5[nH]nc(N)c45)ccc23)ccc1F  activity vs control (CHEK2 I157T; enzyme activity, inhibitor; 0.1 µM): 72%
Clc1ccc(C(c2ccc(Cl)cc2)c2nnnn2CCCCN2CCC(Cc3ccc(Cl)c(Cl)c3)CC2)cc1  inhibition (SLC6A2; transporter uptake, inhibitor; HEK293; 1 µM): 41.1%
Cc1ccc(C(=O)Nc2ccc(CN3CCN(C)CC3)c(C(F)(F)F)c2)cc1C#Cc1cnc2cccnn12  remaining signal (CASK; cell-free assay; 23.5 nM): 84%
